Measurements published in ChEMBL document CHEMBL4699460, “Integrating DNA-encoded chemical libraries with virtual combinatorial library screening: Optimizing a PARP10 inhibitor” (Bioorg Med Chem Lett, 2020).

Legend:
[1] = biological target: Protein mono-ADP-ribosyltransferase PARP14 (Homo sapiens) (UniProt Q460N5); assay: (§1) Inhibition of N-terminal His-GST tagged human PARP14 (1470 to 1801 residues) expressed in baculovirus infected Sf9 cells assessed as reduction in NAD+-dependent ADP ribosylation using histone as substrate at 1 uM incubated for 1 hr in presence of biotinylated NAD+ and activated DNA by chemiluminescence based microplate reader assay relative to control
Protein mono-ADP-ribosyltransferase PARP14 (Homo sapiens), sequence (Q460N5 whole entry, the tested form may be a part): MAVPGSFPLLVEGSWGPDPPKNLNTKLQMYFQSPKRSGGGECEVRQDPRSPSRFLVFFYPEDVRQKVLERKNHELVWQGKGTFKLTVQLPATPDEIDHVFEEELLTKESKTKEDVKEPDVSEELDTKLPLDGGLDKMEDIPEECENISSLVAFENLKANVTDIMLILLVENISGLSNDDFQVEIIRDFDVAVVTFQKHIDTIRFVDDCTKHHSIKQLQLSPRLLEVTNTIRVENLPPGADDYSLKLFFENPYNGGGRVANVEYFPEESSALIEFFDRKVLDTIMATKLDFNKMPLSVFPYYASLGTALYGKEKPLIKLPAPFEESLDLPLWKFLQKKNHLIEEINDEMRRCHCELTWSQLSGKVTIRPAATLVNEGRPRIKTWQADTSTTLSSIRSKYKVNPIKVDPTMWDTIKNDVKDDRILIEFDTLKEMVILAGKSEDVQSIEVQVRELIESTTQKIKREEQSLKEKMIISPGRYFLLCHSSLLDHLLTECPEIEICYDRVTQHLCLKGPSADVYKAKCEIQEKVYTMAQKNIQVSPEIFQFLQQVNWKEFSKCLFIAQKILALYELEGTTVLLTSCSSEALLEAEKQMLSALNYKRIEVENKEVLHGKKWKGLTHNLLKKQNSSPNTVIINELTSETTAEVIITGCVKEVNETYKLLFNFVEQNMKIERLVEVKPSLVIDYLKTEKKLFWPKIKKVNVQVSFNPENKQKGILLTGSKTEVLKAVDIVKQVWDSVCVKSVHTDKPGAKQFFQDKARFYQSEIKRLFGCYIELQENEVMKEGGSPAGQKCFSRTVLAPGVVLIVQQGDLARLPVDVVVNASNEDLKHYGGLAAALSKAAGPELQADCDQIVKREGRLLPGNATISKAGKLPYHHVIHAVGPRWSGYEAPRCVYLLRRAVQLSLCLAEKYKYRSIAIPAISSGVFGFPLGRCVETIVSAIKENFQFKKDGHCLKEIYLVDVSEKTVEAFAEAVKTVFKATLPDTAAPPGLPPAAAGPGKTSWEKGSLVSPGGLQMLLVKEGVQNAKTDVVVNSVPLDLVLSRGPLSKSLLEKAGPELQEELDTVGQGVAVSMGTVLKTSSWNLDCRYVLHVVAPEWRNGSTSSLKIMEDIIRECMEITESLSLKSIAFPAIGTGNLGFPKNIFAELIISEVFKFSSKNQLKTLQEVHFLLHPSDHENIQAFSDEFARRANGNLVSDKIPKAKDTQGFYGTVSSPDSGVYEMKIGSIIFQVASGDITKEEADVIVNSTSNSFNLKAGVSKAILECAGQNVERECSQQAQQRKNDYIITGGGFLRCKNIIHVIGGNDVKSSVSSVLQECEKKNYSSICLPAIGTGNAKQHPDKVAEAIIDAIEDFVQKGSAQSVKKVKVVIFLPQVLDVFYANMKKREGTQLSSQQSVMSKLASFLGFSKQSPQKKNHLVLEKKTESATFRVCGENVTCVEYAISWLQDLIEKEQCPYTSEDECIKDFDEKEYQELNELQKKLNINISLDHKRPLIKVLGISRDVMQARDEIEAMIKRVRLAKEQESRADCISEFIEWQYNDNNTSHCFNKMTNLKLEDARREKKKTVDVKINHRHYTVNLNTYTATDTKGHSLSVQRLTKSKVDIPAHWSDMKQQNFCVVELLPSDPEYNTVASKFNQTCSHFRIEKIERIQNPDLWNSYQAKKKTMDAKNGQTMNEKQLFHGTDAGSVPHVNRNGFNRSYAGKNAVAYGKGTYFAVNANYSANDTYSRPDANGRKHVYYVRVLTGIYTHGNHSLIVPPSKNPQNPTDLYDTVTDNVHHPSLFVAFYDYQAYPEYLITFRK

[2] = biological target: T1, Protein mono-ADP-ribosyltransferase PARP10 (Homo sapiens) (UniProt Q53GL7); assay: as §1, with “N-terminal FLAG-tagged and C-terminal strep-tagged” for “N-terminal His-GST tagged”, “human PARP10 (805” for “human PARP14 (1470”, “to 1025” for “to 1801”, “at 10” for “at 1”
T1 sequence (whole entry): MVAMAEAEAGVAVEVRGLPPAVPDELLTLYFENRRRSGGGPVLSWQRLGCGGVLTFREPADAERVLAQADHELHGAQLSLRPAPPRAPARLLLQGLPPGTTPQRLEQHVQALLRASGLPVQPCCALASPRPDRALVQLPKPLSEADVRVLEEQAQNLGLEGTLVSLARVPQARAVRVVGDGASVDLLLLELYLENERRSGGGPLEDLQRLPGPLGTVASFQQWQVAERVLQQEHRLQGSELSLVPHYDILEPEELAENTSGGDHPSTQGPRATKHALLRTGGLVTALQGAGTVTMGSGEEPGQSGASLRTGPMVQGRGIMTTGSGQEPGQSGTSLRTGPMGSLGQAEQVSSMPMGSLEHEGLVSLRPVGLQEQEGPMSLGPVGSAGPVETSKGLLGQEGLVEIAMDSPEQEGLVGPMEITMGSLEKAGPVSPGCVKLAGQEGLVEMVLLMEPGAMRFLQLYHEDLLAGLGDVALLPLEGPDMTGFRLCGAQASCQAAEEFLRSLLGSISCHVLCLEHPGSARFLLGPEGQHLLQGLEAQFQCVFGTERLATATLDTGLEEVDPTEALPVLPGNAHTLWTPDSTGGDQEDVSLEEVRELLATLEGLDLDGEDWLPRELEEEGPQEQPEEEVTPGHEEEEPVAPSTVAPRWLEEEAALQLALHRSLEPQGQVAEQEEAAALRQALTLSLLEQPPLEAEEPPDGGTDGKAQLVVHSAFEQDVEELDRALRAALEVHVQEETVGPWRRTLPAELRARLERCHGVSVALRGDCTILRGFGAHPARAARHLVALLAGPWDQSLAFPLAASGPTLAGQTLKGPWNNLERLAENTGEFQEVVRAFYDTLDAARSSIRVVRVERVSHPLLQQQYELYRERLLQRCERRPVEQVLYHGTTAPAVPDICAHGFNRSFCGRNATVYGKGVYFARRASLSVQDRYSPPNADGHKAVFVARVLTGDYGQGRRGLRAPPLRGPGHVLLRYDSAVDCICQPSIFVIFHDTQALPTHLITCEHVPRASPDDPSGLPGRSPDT

[3] = biological target: T1, Protein mono-ADP-ribosyltransferase PARP10 (Homo sapiens); assay: as §1, with “FLAG-tagged and C-terminal strep-tagged” for “His-GST tagged”, “PARP10 (805” for “PARP14 (1470”, “1025” for “1801”, “assay” for “assay relative to control”
[4] = biological target: Protein mono-ADP-ribosyltransferase PARP14 (Homo sapiens) (UniProt Q460N5); assay: as §1, with “at 10” for “at 1”
[5] = biological target: T2, Protein mono-ADP-ribosyltransferase PARP10 (Homo sapiens, UniProt Q53GL7); assay: Inhibition of N-terminal FLAG-tagged and C-terminal strep-tagged human PARP10 (805 to 1025 residues) expressed in baculovirus infected Sf9 cells assessed as reduction in NAD+-dependent ADP ribosylation using histone as substrate incubated for 1 hr in presence of biotinylated NAD+ and activated DNA by chemiluminescence based microplate reader assay
T2 sequence (Q53GL7 whole entry): T1 sequence (whole entry)
How it was run: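 The IC50 was derived from a concentration-dependent inhibition curve for PARP10 in the histone ADP-ribosylation assay.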

Structure (SMILES) | inhibition [1] [%] | inhibition [2] [%] | inhibition [3] [%] | inhibition [4] [%] | IC50 [5] [µM]
O=C1CCCc2c(OCC(=O)N3CCN(C(=O)CCc4nc5ccccc5[nH]c4=O)C[C@@H]3CO)cccc21 | 12 | 9 | 15 | – | –
O=C(CCc1nc2ccccc2[nH]c1=O)NCC(=O)N1CCN(C(=O)COc2cccc3c2CCCC3=O)CC1 | 2 | 10 | 13 | – | –
O=C(CCc1nc2ccccc2[nH]c1=O)NCC(=O)N1CCN(C(=O)Nc2ccc3c(c2)C(=O)CCC3)CC1 | 0 | 46 | 17 | – | 28
O=C(COc1ccc2c(c1)C(=O)CCC2)NC1CCN(C(=O)CCc2nc3ccccc3[nH]c2=O)CC1 | 27 | 16 | 11 | – | –

Next, values leading:

inhibition [1] [%] | inhibition [2] [%] | inhibition [3] [%] | inhibition [4] [%] | IC50 [5] [µM] | Structure (SMILES)
7 | 12 | 13 | – | – | O=C1CCCc2cc(C(=O)N3C[C@@H]4C[C@H]3CN4C(=O)CCc3nc4ccccc4[nH]c3=O)ccc21
6 | 35 | 0 | 10 | – | O=C(COc1ccc2c(c1)CCCC2=O)NC[C@@H]1CCCN1C(=O)CCc1nc2ccccc2[nH]c1=O
0 | 4 | 13 | – | – | O=C1CCCc2cc(C(=O)N3CCN(C(=O)CCc4nc5ccccc5[nH]c4=O)C[C@H]3CO)ccc21
0 | 37 | 0 | 5 | – | O=C(NC[C@@H]1CCCN1C(=O)CCc1nc2ccccc2[nH]c1=O)c1ccc2c(c1)CCCC2=O
17 | 15 | 1 | – | – | CC[C@H]1CN(C(=O)COc2cccc3c2CCCC3=O)CCN1C(=O)CCc1nc2ccccc2[nH]c1=O
